The structures appear in SMILES notation. In brackets after ≈: the same amount, converted by molar mass. Activity calls are given as the source filed them. The rule behind the calls is not given here.

Data set [1] deals with Mycobacterium tuberculosis. Briefly: Antimycobacterial activity against Mycobacterium tuberculosis H37Rv ATCC 25618 after 10 to 14 days by microplate alamar blue assay. Type of data set: functional. (Resazurin is reduced to fluorescent resorufin, in cell work by metabolically active cells.)
The subject of data set [2] is Mycobacterium tuberculosis. Briefly: Antimycobacterial activity against Mycobacterium tuberculosis pSMT1 infected in mouse J774A.1 ATCC TIB-67 cells assessed as viable bacterial count at 0.125 ug/ml for 4 days followed by 3 days incubation in drug-free medium by luciferase reporter gene assay. The data set is classed as functional. The method in brief:
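Mtb-infected J774A.1 mouse macrophages exposed to drug for 4 days, then medium replaced with drug-free medium and cultures incubated 3 more days. Triplicate wells lysed on day 0 and day 7 and viable bacteria measured as relative light units. Isoniazid control at 0.125 μg/ml.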

In data set [3] the test system is Mycobacterium tuberculosis. Briefly: Antimycobacterial activity against Mycobacterium tuberculosis H37Rv infected in C3H/HeNCrlBR mouse assessed as prevention of body weight loss at 10 mg/kg, po administered 7 days after infection for 2 weeks measured after 10 to 15 days relative to control. The data set is classed as functional, organism-based. Also noted: dose 10 mg/kg. The method in brief: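 Treatment began 7 days after infection: oral gavage once daily at 10 mg/kg for 2 wk. Body weights tracked from day 0 through day 21 and compared with uninfected mice and infected placebo-treated mice. Mortality was followed after therapy ended.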

Data set [4] deals with Mycobacterium tuberculosis. In words: Antimycobacterial activity against recombinant strain Mycobacterium tuberculosis Rv0341 by firefly luciferase reporter gene assay. The data set is classed as functional, organism-based. The method in brief: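 Recombinant Mtb carrying a promoter fused to firefly luciferase, which is activated and produces light when cell wall biosynthesis is inhibited. High-throughput luminescence read-out.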

Data set [5] deals with J774.A1. In words: Cytotoxicity against mouse J774A1 cells assessed as cell aggregation at 4 ug/ml. Type of data set: cell-based.
The subject of data set [6] is Mycobacterium tuberculosis. In words: Antimycobacterial activity against Mycobacterium tuberculosis pSMT1 infected in mouse J774A.1 ATCC TIB-67 cells assessed as viable bacterial count at 4 ug/ml for 4 days followed by 3 days incubation in drug-free medium by luciferase reporter gene assay. Type of data set: functional. Background: A reporter such as luciferase makes a cellular process visible.

Data set [7] concerns Mycobacterium tuberculosis. In words: Antimycobacterial activity against Mycobacterium tuberculosis pSMT1 infected in mouse J774A.1 ATCC TIB-67 cells assessed as inhibition of intracellular bacterial growth at MIC for 4 days followed by 3 days incubation in drug-free medium by luciferase reporter gene assay. The data set is classed as functional.

In general, MIC refers to the lowest concentration that inhibits growth of the organism. A high value points to weaker potency. `OCC1CCCN(CC2CCN(CC(c3ccccc3)c3ccccc3)CC2)C1` (stereo not drawn) had an MIC in data set [1] of 40 mg/L (≈ 102 µM).

For `OC1CCN(CC2CCN(CCOc3ccccc3)CC2)CC1`, 8 mg/L (≈ 25.1 µM) was the least that counted as inhibitory in data set [1] (MIC). This MIC is about 5-fold lower than that of the compound before. The compound `CCC(CN1CCC(CN2CCC(O)CC2)CC1)c1ccccc1` (stereo not drawn) had an MIC in data set [1] of 8 mg/L (≈ 24.2 µM).

In turn, `CC(C)=CCC/C(C)=C/CN1CCC(CN2CCC(Cc3ccccc3)CC2)CC1` returned an MIC in data set [1] of 20 mg/L (≈ 48.9 µM).

`c1ccc(CC2CCN(CC3CCN(CC(c4ccccc4)c4ccccc4)CC3)CC2)cc1`: in data set [1], the MIC came to 11 mg/L (≈ 24.3 µM). With `OC1CCN(CC2CCN(CC3CCCCCC3)CC2)CC1`, the MIC in data set [1] stood at 14 mg/L (≈ 45.4 µM).

`OC1CCN(CC2CCN(CCC34CC5CC(CC(C5)C3)C4)CC2)CC1` showed an MIC in data set [1] of 15 mg/L (≈ 41.6 µM). Still for that read-out and setting: the value for `c1ccc(CC2CCN(CC3CCN(CCC45CC6CC(CC(C6)C4)C5)CC3)CC2)cc1` was 5 mg/L (≈ 11.5 µM).

`NNC(=O)c1ccncc1` [ISONIAZID]: the Activity in data set [2] is on record as 4 RLU. Turning to `OC1CCN(CC2CCN(CC(c3ccccc3)c3ccccc3)CC2)CC1`, the result in data set [3], in data set [4] and in data set [1] was Active. Besides, in data set [5], the Activity result was “Toxic”. The MIC in data set [1] was determined as 4 mg/L (≈ 10.6 µM).

Compound `c1ccc(CC2CCN(CC3CCN(CC45CC6CC(CC(C6)C4)C5)CC3)CC2)cc1` registered an MIC in data set [1] of 10 mg/L (≈ 23.8 µM).

`OC1CCN(CC2CCN(C3C4CC5CC(C4)CC3C5)CC2)CC1` (stereo not drawn): the outcome in data set [4] and in data set [1] was Active. For the compound `OC1CCN(CC2CCN(CC34CC5CC(CC(C5)C3)C4)CC2)CC1`, the outcome in data set [3], in data set [4] and in data set [1] was Active. The compound further returned an MIC in data set [1] of 4 mg/L (≈ 11.5 µM). Moreover, the Activity in data set [6] is on record as 354 RLU. Besides, the “inhibition (INH)” value in data set [7] was more than 90%.

(Values after ChEMBL document CHEMBL1821655, “Identification of SQ609 as a lead compound from a library of dipiperidines” (Bioorg Med Chem Lett, 2011).)
